Measurements of several laboratories.
Protocols differ between the studies behind these lines.
Cell line: A549
Effect on: cell growth or viability

With `CC(C)=CCC[C@](C)(O)[C@H]1CC[C@]2(C)[C@@H]1[C@H](O)C[C@@H]1[C@@]3(C)CC[C@H](O[C@@H]4O[C@H](CO)[C@@H](O)[C@H](O)[C@H]4O[C@@H]4O[C@H](CO)[C@@H](O)[C@H](O)[C@H]4O)C(C)(C)[C@@H]3CC[C@]12C` the IC80 was > 100 µM (MTT; 72 h).
With `O=C(/C=C/c1ccc2c(ccn2S(=O)(=O)c2ccccc2)c1)NO` the GI50 was 1 µM (SRB; 48 h).
`COc1cccc(NC(=O)CN2C(=O)/C(=C/c3ccccc3)SC2=S)c1` gave an inhibition of 26.3% (MTT; 10 µM).
The inhibition of `COc1ccc2c(c1)C(=NNc1nc(-c3ccc(OC)c(OC)c3)nc3ccccc13)C(=O)N2` is reported as 17% (30 µM).
The EC90 of `C[C@]12CC[C@@H]3c4ccc(O)cc4CC[C@H]3[C@@H]1CC[C@@H]2O` is reported as 56.1 µM (ATP luminescence; 72 h).
`CCCCc1nc(Cl)c(CO)n1Cc1ccc(-c2ccccc2-c2nn[nH]n2)cc1` has an EC50 of 63 µM (MTT; 72 h).
With `CCn1cc(C(=O)O)c(=O)c2cc(F)c(N3CCNCC3)cc21` the GI50 was > 80 µg/mL (SRB; 48 h).
With `O=C1Nc2ccccc2C1=NNc1nnc(Cc2ccccc2)c2ccccc12` the inhibition was 81.1% (30 µM).
`CC1=C(C(=O)OC(C)C)C(c2cccc([N+](=O)[O-])c2)C(C(=O)OC2CN(C(c3ccccc3)c3ccccc3)C2)=C(N)N1` (centres unmarked) gave a viability of < 50% (CCK-8; 100 µM; 72 h).
`O=C(CN1C(=O)/C(=C/c2ccc(F)cc2)SC1=S)Nc1ccccc1` has an inhibition of 27.6% (MTT; 10 µM).
The EC50 of `CS(=O)(=O)CCNCc1ccc(-c2ccc3ncnc(Nc4ccc(OCc5cccc(F)c5)c(Cl)c4)c3c2)o1` is reported as 67 µM (MTT; 72 h).
For `O=C(CN1C(=O)/C(=C/c2ccccc2)SC1=S)Nc1ccccc1`, the inhibition was 43.3% (MTT; 10 µM).
With `COc1ccc(-c2nc(NN=C3C(=O)Nc4ccc(F)cc43)c3ccccc3n2)cc1OC` the inhibition was 4.9% (30 µM).
With `CCN(CC)CCNC(=O)c1c(C)[nH]c(/C=C2\C(=O)Nc3ccc(F)cc32)c1C` the inhibition was 85.7% (30 µM).
The inhibition of `O=C(CN1C(=O)/C(=C/c2ccccn2)SC1=S)Nc1ccccc1` is reported as 32.6% (MTT; 10 µM).
The IC20 of `COC(C)(C)CCC[C@](C)(O)[C@H]1CC[C@]2(C)[C@@H]1[C@H](O)C[C@@H]1[C@@]3(C)CC[C@H](O)C(C)(C)[C@@H]3CC[C@]12C` is reported as 0.66 µM (MTT; 72 h).
`O=C(CN1C(=O)/C(=C/c2ccc(C(F)(F)F)cc2)SC1=S)Nc1ccccc1` has an inhibition of 27.8% (MTT; 10 µM).
`COC(=O)C1=C(C)NC(C)=C(C(=O)OCCN(C)Cc2ccccc2)C1c1cccc([N+](=O)[O-])c1` (centres unmarked) gave a viability of < 50% (CCK-8; 100 µM; 72 h).
`Cn1c(=O)c(NN=C2C(=O)Nc3ccc(Cl)cc32)nc2ccccc21` has an inhibition of 27.1% (30 µM).
`O=C(CN1C(=O)/C(=C/c2cccc(Cl)c2)SC1=S)Nc1ccccc1` gave an inhibition of 25.9% (MTT; 10 µM).
